Rows were chosen to be rich in hits. Some 9.6% of all compounds tested hit in one or more screens of this group.
TNAP inh hiacc: TNAP (human) inhibition, high acceptor; purified TNAP, CDP-star luminescence, 1 M DEA; inhibition, % at 20 µM; hit rate 0.03% among 200,000; AID 1135;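 active = over 50% inhibition of tissue-nonspecific alkaline phosphatase at 20 µM in the single-dose screen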;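 note: plate controls were DMSO wells for no effect and EDTA-quenched wells as full inhibition for full effect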
Target sequence (P05186 whole entry, looked up): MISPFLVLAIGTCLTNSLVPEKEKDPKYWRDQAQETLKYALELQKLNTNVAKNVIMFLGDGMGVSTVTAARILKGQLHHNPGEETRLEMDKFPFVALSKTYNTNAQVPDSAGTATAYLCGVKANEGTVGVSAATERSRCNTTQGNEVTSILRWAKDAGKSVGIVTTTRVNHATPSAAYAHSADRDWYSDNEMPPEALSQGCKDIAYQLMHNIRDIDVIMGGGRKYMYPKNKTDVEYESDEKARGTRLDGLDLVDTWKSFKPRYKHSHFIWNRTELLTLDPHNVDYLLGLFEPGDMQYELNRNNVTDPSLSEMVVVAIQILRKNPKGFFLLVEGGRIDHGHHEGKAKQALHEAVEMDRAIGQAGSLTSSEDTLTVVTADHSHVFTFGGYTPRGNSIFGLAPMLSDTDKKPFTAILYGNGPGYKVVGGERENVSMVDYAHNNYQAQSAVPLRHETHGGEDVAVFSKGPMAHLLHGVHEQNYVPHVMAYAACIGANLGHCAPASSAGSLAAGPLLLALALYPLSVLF
TNAP act hi DEA: TNAP (human) activation, high acceptor | P05186 | purified TNAP, CDP-star luminescence, 1 M DEA, 30 min; hits give high values; 0 = EDTA background, 1 = DMSO-only activity | activation factor at 20 µM | 200,000 tested, under 10 active | AID 1136;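 active = activation factor at least 2 at 20 µM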
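Dosing: 20 µM single point. System: human TNAP. Amount: TNAP 1/800 final. Incubation: 30 min, room temperature. Read-out: TNAP activation factor scaled between EDTA and DMSO control wells. Signal: luminescence from CDP-star hydrolysis. Medium: 1 M DEA, pH 9.8, Mg2+, Zn2+. Control set: EDTA negative control, DMSO positive control.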
TNAP inh no acc: TNAP (human) inhibition, acceptor-free conditions. hit rate 0.26% among 200,000. P05186. inhibition, % at 20 µM. AID 1012. purified TNAP, CDP-star luminescence, 30 min;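 active = tissue-nonspecific alkaline phosphatase inhibition above about 50% at 20 µM in the single-dose screen, limit read from the data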;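 note: 0% = DMSO negative control and 100% = EDTA positive control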
HCT116 bCat-KO: beta-catenin-lacking colon tumor cell growth suppression. HCT116 beta-catenin knockout viability, CellTiter-Glo, 60 h; hits give low values. viability, % at 10 µM. hit rate 1.5% among 140,000. AID 818;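 active = viability at or under a set limit, the compound median less 4 SD, cut at about 6% in these data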;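 note: 0% = Hyamine 1622 control at 20 µM and 100% = untreated cell control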
Lmaj promast: inhibitors of Leishmania major promastigote growth; Leishmania major promastigotes, resazurin fluorescence viability; inhibition, % at 10 µM; hit rate 9% among 200,000; AID 1063; in the data active = inhibition above about 50%;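 note: promastigotes grown with compound for 44 hours at 28 °C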
HCT116 PTEN-null: PTEN-deleted cell growth suppression; HCT116 PTEN-null viability, CellTiter-Glo, 60 h; hits give low values; viability, % at 10 µM; hit rate 1.2% among 140,000; AID 827;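 active = viability at or below a set limit, 4 SD under the median of all tested compounds, cut at about 3.7% in these data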;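 note: PTEN knockout HCT116 line with beta catenin targeted HCT116 as companion control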
Active calls of the source: *; . = no result shown.

SMILES | TNAP inh hiacc | TNAP act hi DEA | TNAP inh no acc | HCT116 bCat-KO | Lmaj promast | HCT116 PTEN-null
CC(=O)Nc1ccc(NC(=O)c2ccc(C)c(S(=O)(=O)Nc3cccc(C)c3)c2)cc1 | -6 | 1.1 | -6 | . | 30 | .
CCOC(=O)N1CCC(N2CCN(Cc3ccc(F)c(F)c3)C(CCO)C2)CC1 (stereo unspecified) | -5 | 1.1 | -10 | . | 84* | .
C=CCc1cccc(/C=N/NC(=O)c2ccccc2OC)c1O | -4 | 1 | -79 | . | 98* | .
COc1ccc(NC(C)=O)cc1S(=O)(=O)Nc1ccc2c(c1)OCCO2 | 0 | 1 | -1 | . | -2 | .
COc1ccc(NC(=O)c2ccccc2-c2ccc(C(F)(F)F)cc2)cc1S(=O)(=O)N1CCOCC1 | -6 | 1.1 | -9 | 94 | -1 | 85
COc1ccc(CNC(=O)C(c2ccc(C)cc2)N(Cc2cccs2)C(=O)c2ccc3c(c2)OCCO3)cc1 (stereo unspecified) | -10 | 1.1 | -1 | 37 | 99* | 35
O=C(OC(C(=O)Nc1ccc(Cl)cc1C(F)(F)F)c1ccccc1)c1c(Cl)cccc1Cl (stereo unspecified) | 2 | 1 | -18 | 78 | 9 | 68
COc1ccc(/C=C\C(=O)CC(O)(c2ccccc2)C(F)(F)F)cc1 (stereo unspecified) | -4 | 1 | -15 | 10 | 100* | 11
CCNc1ccc(C(=O)OCC(=O)c2cc(C)n(Cc3ccc4c(c3)OCO4)c2C)cc1[N+](=O)[O-] | 6 | 0.9 | -15 | 86 | 67* | 80
Cc1cc(C(=O)NP(=O)(N2CC(C)OC(C)C2)N2CC(C)OC(C)C2)c(C)n1C1CC1 (stereo unspecified) | -4 | 1 | -9 | . | -2 | .
CCOC(=O)C1CCN(C(=O)COc2ccc(Br)cc2C)CC1 | -5 | 1.1 | -5 | . | -5 | .
O=C(O)CC1S/C(=N/N=C/c2ccc(-c3ccccc3[N+](=O)[O-])o2)NC1=O (stereo unspecified) | 5 | 1 | 4 | 102 | 100* | 103
O=C(c1ccco1)N1N=C(c2ccc(Br)cc2)CC1(O)C(F)(F)F (stereo unspecified) | 7 | 0.9 | -2 | . | -1 | .
CC1(C)OC2OC(C(=O)N/N=C/c3cc(Br)ccc3O)C3OC(C)(C)OC3C2O1 (stereo unspecified) | -3 | 1 | -72 | 39 | -2 | 41
O=C(N/N=C/c1ccccc1O)c1cc(=O)[nH]c2ccccc12 | -1 | 1 | -115 | 50 | 99* | 45
CC(C)(C)C1CCC2(CC1)SCC(=O)N2c1ccccc1 (stereo unspecified) | -5 | 1.1 | -13 | 107 | -1 | 92
CCc1cccc2c(C(=O)CSc3nncn3-c3ccccc3OC)c[nH]c12 | -5 | 1 | -10 | 91 | 8 | 103
COC(=O)c1ccc(/C=N/OCC(=O)NC2CCCC(C)C2C)cc1 (stereo unspecified) | -4 | 1 | -14 | 75 | 6 | 72
CCOC(=O)C(=NCCCN(C)C)NNc1ccc(Br)cc1 | -1 | 1 | 13 | 94 | 67* | 93
Cc1cccc(NC(=S)NC2CC3CCC(C2)N3Cc2ccco2)c1 (stereo unspecified) | -6 | 1.1 | -8 | 69 | 79* | 82
COc1ccc(C(=O)/C(C#N)=N/Nc2ccc([N+](=O)[O-])cc2)cc1 | 44 | 0.6 | 39 | . | 56* | .
CCOc1cc(CNC(CC)CO)ccc1OCC(=O)Nc1cccc(C(F)(F)F)c1 (stereo unspecified) | -6 | 1.1 | -14 | . | 82* | .
CCNC(=S)N/N=C(\C)c1cc2ccccc2o1 | 1 | 1 | -72 | 86 | -5 | 87
COc1ccc2nc(NC3=NC(c4ccccc4)CC(=O)N3)nc(C)c2c1 (stereo unspecified) | -2 | 1 | -54 | 72 | 94* | 76
Cc1cc(=O)[nH]c(SC(C(=O)O)c2ccccc2)n1 (stereo unspecified) | -6 | 1.1 | -10 | 87 | 73* | 89
SMILES | TNAP inh hiacc | TNAP act hi DEA | TNAP inh no acc | HCT116 bCat-KO | Lmaj promast | HCT116 PTEN-null
Cc1cc(C)nc(NC(=O)c2cc([N+](=O)[O-])cc([N+](=O)[O-])c2)n1 | 2 | 1 | -8 | 92 | 59* | 94
CCc1cccc(NC(=O)CCCSc2nc3ccccc3[nH]2)c1 | -4 | 1 | -54 | 93 | 8 | 81
Nc1ccc2c(c1)C(=O)C(=O)c1ccccc1-2 | 2 | 1 | -10 | 1.0* | 100* | 1.1*
CC(=O)c1cc(F)ccc1OCC(=O)N1CCN(c2ccc(F)cc2)CC1 | -2 | 1 | -5 | . | -5 | .
COC(=O)CC(N)c1ccc(OC)c2ccccc12 (stereo unspecified) | -1 | 1 | -6 | 102 | -1 | 100
O=C(CN1CCN(Cc2ccccc2Cl)CC1)N/N=C/C=C/c1ccccc1[N+](=O)[O-] | 5 | 0.9 | -2 | 78 | -4 | 81
Cc1cc(N2CCN(C)CC2)nc2ccc(NC(=S)N3CCCCC3)cc12 | -6 | 1.1 | 0 | . | 33 | .
O=C(NCC(=O)N1CCN(S(=O)(=O)/C=C/c2ccccc2)CC1)c1ccccc1F | -4 | 1 | -2 | . | -2 | .
O=C(Sc1cccc2cccnc12)c1ccc(F)cc1 | -2 | 1 | -1 | . | 100* | .
CCOC(=O)C1=C(N)OC2=C(C(=O)CC(C)(C)C2)C1c1cccnc1 (stereo unspecified) | -2 | 1 | -4 | 89 | 78* | 107
COc1ccc(NC(=O)CN2CCc3ccccc3C2)cc1S(=O)(=O)N1CCOCC1 | -7 | 1.1 | -10 | 93 | 70* | 95
COc1ccc(S(=O)(=O)CCC(=O)N(C)c2ccc(OC)cc2OC)cc1 | 0 | 1 | -5 | 0.5* | -2 | 0.4*
Cc1ccccc1Cn1c(=N)n(CC(O)c2ccco2)c2ccccc21 (stereo unspecified) | -3 | 1 | -14 | 50 | 78* | 54
COc1cc(-c2nc3c[n+](CC(=O)c4ccccc4)ccc3n2C)cc(OC)c1OC | -4 | 1 | -33 | 98 | -3 | 99
Cc1cc(C(=O)c2ccccc2)c(NC(=O)CN2CCOCC2)s1 | -3 | 1 | 5 | 95 | 32 | 97
CC(C)=C1SC(N2CCN(c3cccc(Cl)c3)CC2)=NC1=O | -3 | 1 | -2 | 87 | 68* | 85
CC(C)Cc1nc(SCc2cccnc2)c2c(=O)n(C)c(=O)n(C)c2n1 | -2 | 1 | -8 | . | 96* | .
C=CCc1c(C)nc(SC)nc1Nc1ccc(C(=O)O)cc1 | 2 | 1 | -9 | 91 | -3 | 109
Cc1cc(C(=O)NCC(=O)OC(C(=O)Nc2cc(C(F)(F)F)ccc2Cl)c2ccccc2)ccc1[N+](=O)[O-] (stereo unspecified) | 2 | 1 | -13 | 110 | 39 | 115
CCOC(=O)c1c(C)n(C)c2ccc(OCC(O)CN3CCC(C)CC3)cc12 (stereo unspecified) | -2 | 1 | -3 | 58 | 44 | 67
